In ChEMBL document CHEMBL2346500, “Design and synthesis of dual-action inhibitors targeting histone deacetylases and 3-hydroxy-3-methylglutaryl coenzyme A reductase for cancer treatment” (J Med Chem, 2013):
pIC50: −log10 of the molar value.

Assays:
A549 [1] = experiment: Selectivity index, ratio of IC50 for human HS68 cells to IC50 for human A549 cells; type: functional
A549 [2] = experiment: Selectivity index, ratio of IC50 for mouse MEF cells to IC50 for human A549 cells; type: functional
Hs68 = experiment: Cytotoxicity against human HS68 cells after 72 hrs by MTT assay; type: ADME, cell-based; conditions: Hs68, 72 h
MEF = experiment: Cytotoxicity against mouse MEF cells after 72 hrs by MTT assay; type: ADME, cell-based
[3] = biological target: T1, Protein deacetylase HDAC6 (Homo sapiens) (UniProt Q9UBN7); experiment: Inhibition of HDAC6 in human A549 cells assessed as increase in tubulin acetylation after 24 hrs by Western blotting analysis; type: cell-based
T1 sequence (whole entry): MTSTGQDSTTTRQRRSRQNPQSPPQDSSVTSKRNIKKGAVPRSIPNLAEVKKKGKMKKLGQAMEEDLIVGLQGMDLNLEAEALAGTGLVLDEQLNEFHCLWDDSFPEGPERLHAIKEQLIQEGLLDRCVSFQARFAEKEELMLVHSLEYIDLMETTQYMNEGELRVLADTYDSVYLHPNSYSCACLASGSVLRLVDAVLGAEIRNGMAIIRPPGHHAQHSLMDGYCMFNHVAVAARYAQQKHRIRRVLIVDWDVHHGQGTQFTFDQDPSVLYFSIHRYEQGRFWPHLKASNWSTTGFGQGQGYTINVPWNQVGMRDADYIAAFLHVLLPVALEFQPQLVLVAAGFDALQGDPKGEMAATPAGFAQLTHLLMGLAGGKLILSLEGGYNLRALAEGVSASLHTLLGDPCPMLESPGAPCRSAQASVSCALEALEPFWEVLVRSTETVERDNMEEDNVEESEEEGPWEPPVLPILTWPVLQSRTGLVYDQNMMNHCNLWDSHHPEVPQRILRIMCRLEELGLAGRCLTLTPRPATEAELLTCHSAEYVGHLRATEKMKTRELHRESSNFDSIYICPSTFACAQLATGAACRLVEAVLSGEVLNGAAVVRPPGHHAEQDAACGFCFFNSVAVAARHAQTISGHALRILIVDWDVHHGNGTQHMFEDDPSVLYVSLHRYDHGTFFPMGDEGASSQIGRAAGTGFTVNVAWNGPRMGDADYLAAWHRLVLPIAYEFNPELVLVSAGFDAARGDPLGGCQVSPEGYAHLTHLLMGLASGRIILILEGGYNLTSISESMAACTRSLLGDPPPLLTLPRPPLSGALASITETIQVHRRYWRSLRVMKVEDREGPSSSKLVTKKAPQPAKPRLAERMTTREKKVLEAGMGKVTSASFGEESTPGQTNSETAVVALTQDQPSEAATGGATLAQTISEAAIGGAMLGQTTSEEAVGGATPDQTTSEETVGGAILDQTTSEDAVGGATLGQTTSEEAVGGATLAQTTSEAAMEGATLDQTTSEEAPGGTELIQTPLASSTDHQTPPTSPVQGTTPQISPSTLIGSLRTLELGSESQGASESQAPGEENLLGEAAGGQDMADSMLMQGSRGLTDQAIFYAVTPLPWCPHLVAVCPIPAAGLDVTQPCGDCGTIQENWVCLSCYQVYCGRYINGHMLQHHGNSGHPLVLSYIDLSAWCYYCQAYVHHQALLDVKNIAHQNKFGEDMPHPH
Outline: (§1)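 A549 cells (DMEM, 10% FBS, penicillin/streptomycin, 5% CO2) exposed to compounds at indicated doses for 24 h. Cells lysed on ice, total lysates run on SDS–PAGE and immunoblotted with antibodies to acetyl-histone H3, acetyl-tubulin and actin. Loading normalised to β-actin.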

[4] = biological target: Histone deacetylase (Homo sapiens) (UniProt Q13547+O15379+Q9UBN7+Q92769+Q9UQL6+Q8WUI4+Q9BY41+Q96DB2+P56524+Q9UKV0+Q969S8); experiment: Inhibition of class 1 HDAC in human A549 cells assessed as increase in histone acetylation after 24 hrs by Western blotting analysis; type: cell-based; outline: as §1
[5] = biological target: T2, 3-hydroxy-3-methylglutaryl-coenzyme A reductase (Homo sapiens, UniProt P04035); experiment: Inhibition of HMG-CoA reductase in human A549 cells after 5 mins by spectrophotometric analysis
T2 sequence (P04035 whole entry): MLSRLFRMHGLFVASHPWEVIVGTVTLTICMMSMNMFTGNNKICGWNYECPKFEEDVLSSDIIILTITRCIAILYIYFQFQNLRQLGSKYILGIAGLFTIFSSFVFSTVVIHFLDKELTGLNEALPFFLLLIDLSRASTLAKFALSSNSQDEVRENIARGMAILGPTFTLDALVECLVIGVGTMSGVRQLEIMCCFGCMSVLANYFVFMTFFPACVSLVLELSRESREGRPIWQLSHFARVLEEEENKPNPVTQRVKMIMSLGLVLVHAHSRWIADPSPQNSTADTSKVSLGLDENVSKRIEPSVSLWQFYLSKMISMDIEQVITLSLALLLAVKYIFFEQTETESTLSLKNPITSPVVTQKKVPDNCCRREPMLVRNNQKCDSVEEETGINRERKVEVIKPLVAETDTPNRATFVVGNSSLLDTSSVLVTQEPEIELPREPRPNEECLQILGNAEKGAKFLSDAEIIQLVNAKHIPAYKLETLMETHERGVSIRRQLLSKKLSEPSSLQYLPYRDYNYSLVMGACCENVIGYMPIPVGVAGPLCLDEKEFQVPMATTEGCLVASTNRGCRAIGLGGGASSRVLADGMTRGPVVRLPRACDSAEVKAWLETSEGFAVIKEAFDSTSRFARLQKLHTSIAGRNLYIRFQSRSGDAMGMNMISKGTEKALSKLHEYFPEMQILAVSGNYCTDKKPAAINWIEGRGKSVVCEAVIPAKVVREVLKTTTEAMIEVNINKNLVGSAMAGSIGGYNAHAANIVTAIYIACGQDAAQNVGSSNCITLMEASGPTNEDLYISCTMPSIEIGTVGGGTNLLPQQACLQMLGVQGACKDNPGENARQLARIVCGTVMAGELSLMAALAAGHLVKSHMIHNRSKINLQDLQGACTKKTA

[6] = biological target: T3, Protein deacetylase HDAC6 (Homo sapiens, UniProt Q9UBN7); experiment: Inhibition of recombinant HDAC6 (unknown origin) after 10 mins by fluorimetric analysis
T3 sequence (Q9UBN7 whole entry): T1 sequence (whole entry)

Histone deacetylase 2 = Histone deacetylase 2 (Homo sapiens, UniProt Q92769); experiment: Inhibition of recombinant HDAC2 (unknown origin) after 10 mins by fluorimetric analysis
Histone deacetylase 1 = Histone deacetylase 1 (Homo sapiens, UniProt Q13547); experiment: Inhibition of recombinant HDAC1 (unknown origin) after 10 mins by fluorimetric analysis
[7] = biological target: T2, 3-hydroxy-3-methylglutaryl-coenzyme A reductase; experiment: Inhibition of recombinant HMG-CoA reductase (unknown origin) after 10 mins by spectrophotometric analysis
A549 [8] = experiment: Cytotoxicity against human A549 cells after 72 hrs by MTT assay; type: functional, cell-based; conditions: A549, 72 h

Sequence of Histone deacetylase 1 (Q13547 whole entry): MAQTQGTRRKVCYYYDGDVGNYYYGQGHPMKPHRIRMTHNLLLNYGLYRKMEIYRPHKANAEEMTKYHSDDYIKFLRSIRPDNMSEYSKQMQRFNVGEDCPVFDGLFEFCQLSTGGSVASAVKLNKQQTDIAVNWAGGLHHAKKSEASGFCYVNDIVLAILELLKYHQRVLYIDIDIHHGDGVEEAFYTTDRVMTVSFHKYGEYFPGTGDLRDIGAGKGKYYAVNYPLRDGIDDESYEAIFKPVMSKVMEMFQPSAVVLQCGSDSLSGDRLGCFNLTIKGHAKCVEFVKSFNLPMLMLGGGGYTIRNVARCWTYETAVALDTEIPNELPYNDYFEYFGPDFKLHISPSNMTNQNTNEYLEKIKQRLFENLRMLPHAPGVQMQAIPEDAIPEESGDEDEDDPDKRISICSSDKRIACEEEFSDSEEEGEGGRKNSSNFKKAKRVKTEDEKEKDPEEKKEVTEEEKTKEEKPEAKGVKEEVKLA
Sequence of Histone deacetylase 2 (Q92769 whole entry): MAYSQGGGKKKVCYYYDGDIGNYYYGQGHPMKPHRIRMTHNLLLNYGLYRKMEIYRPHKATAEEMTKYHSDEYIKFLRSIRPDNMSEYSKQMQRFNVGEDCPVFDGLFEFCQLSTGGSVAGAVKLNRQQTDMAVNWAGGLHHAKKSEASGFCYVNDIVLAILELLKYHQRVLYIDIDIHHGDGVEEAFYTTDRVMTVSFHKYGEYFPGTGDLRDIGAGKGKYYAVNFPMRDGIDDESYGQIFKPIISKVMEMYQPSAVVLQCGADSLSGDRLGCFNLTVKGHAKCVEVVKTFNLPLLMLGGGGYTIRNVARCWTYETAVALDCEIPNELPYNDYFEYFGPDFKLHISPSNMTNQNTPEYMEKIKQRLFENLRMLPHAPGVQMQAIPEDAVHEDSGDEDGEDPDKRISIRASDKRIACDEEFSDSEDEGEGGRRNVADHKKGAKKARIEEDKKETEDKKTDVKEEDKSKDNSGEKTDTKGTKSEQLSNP

CCC(C)(C)C(=O)O[C@H]1C[C@@H](C)C=C2C=C[C@H](C)[C@H](CC[C@@H](O)C[C@@H](O)CC(=O)NO)[C@H]21
Ratio IC50 (A549 [1]): >5 | Ratio IC50 (A549 [2]): >5 | pIC50 (Hs68): < 4.00 | pIC50 (MEF): < 4.00 | inhibition [3]: Dose-dependent effect | inhibition [4]: Dose-dependent effect | pIC50 [5]: 5.10 | pIC50 [6]: 7.16 | pIC50 (Histone deacetylase 2): 6.38 | pIC50 (Histone deacetylase 1): 7.20 | pIC50 [7]: 7.88

CC(C)c1nc(N(C)S(C)(=O)=O)nc(-c2ccc(F)cc2)c1/C=C/[C@@H](O)C[C@@H](O)CC(=O)NO
inhibition [3]: Dose-dependent effect | inhibition [4]: Dose-dependent effect | pIC50 [5]: 4.83

CC[C@H](C)C(=O)O[C@H]1C[C@@H](C)C=C2C=C[C@H](C)[C@H](CC[C@@H](O)C[C@@H](O)CC(=O)NO)[C@H]21
Ratio IC50 (A549 [1]): >5.6 | Ratio IC50 (A549 [2]): >5.6 | pIC50 (Hs68): < 4.00 | pIC50 (MEF): < 4.00 | inhibition [3]: Dose-dependent effect | inhibition [4]: Dose-dependent effect | pIC50 [5]: 4.80 | pIC50 [6]: 7.29 | pIC50 (Histone deacetylase 2): 6.33 | pIC50 (Histone deacetylase 1): 7.19 | pIC50 [7]: 7.77

O=C(CCCCCCC(=O)Nc1ccccc1)NO [VORINOSTAT]
pIC50 [7]: < 5.00

C[C@H]1C=C2C=C[C@H](C)[C@H](CC[C@@H]3C[C@@H](O[Si](C)(C)C(C)(C)C)CC(=O)O3)[C@H]2[C@@H](OC(=O)Nc2ccc(-c3cn(CCCCCCC(=O)NO)nn3)cc2)C1
inhibition [3]: Dose-dependent effect | inhibition [4]: Dose-dependent effect | pIC50 [6]: 6.89 | pIC50 (Histone deacetylase 2): 6.33 | pIC50 (Histone deacetylase 1): 6.80

CC(C)c1c(C(=O)Nc2ccccc2)c(-c2ccccc2)c(-c2ccc(F)cc2)n1CC[C@@H](O)C[C@@H](O)CC(=O)NO
Ratio IC50 (A549 [1]): >5.7 | Ratio IC50 (A549 [2]): >5.7 | pIC50 (Hs68): < 4.00 | pIC50 (MEF): < 4.00 | inhibition [3]: Dose-dependent effect | inhibition [4]: Dose-dependent effect | pIC50 [5]: 5.24 | pIC50 [6]: 7.06 | pIC50 (Histone deacetylase 1): 6.91 | pIC50 [7]: 7.91

C[C@H]1C=C2C=C[C@H](C)[C@H](CC[C@@H]3C[C@@H](O[Si](C)(C)C(C)(C)C)CC(=O)O3)[C@H]2[C@@H](OC(=O)NCc2ccc(-c3cn(CCCCCCC(=O)NO)nn3)cc2)C1
inhibition [3]: Dose-dependent effect | inhibition [4]: Dose-dependent effect | pIC50 [6]: 7.47 | pIC50 (Histone deacetylase 2): 6.05 | pIC50 (Histone deacetylase 1): 6.90

CC(C)c1c(C(=O)Nc2ccccc2)c(-c2ccccc2)c(-c2ccc(F)cc2)n1CC[C@@H](O)C[C@@H](O)CC(=O)O [ATORVASTATIN]
pIC50 (MEF): 4.51

C[C@H]1C=C2C=C[C@H](C)[C@H](CC[C@@H]3C[C@@H](O[Si](C)(C)C(C)(C)C)CC(=O)O3)[C@H]2[C@@H](OC(=O)NCCCCCCC(=O)NO)C1
pIC50 [6]: 6.85 | pIC50 (Histone deacetylase 2): 6.18 | pIC50 (Histone deacetylase 1): 6.91

CCC(C)(C)C(=O)O[C@H]1C[C@@H](C)C=C2C=C[C@H](C)[C@H](CC[C@@H]3C[C@@H](O)CC(=O)O3)[C@H]21 [SIMVASTATIN]
Ratio IC50 (A549 [1]): 1.6 | Ratio IC50 (A549 [2]): 2.3 | pIC50 (Hs68): 4.58 | pIC50 (MEF): 4.44 | pIC50 (A549 [8]): 4.79

CC[C@H](C)C(=O)O[C@H]1C[C@@H](C)C=C2C=C[C@H](C)[C@H](CC[C@@H]3C[C@@H](O)CC(=O)O3)[C@H]21 [LOVASTATIN]
pIC50 (Hs68): 4.63 | pIC50 (MEF): 4.46
